Measurements taken from ChEMBL document CHEMBL1144999, “Identification of a novel, selective GABA(A) alpha5 receptor inverse agonist which enhances cognition” (J Med Chem, 2003).

Columns and labels:
[1] = biological target: T1, GABA-A receptor; alpha-2/beta-3/gamma-2 (Homo sapiens, UniProt P18507+P28472+P47869); test: Binding affinity to human gamma-amino butyric-acid A receptor alpha-2-beta-3-gamma-2, using a [3H]-Ro- 15-1788 radioligand; type: protein-complex assay
T1 sequence (P18507 whole entry): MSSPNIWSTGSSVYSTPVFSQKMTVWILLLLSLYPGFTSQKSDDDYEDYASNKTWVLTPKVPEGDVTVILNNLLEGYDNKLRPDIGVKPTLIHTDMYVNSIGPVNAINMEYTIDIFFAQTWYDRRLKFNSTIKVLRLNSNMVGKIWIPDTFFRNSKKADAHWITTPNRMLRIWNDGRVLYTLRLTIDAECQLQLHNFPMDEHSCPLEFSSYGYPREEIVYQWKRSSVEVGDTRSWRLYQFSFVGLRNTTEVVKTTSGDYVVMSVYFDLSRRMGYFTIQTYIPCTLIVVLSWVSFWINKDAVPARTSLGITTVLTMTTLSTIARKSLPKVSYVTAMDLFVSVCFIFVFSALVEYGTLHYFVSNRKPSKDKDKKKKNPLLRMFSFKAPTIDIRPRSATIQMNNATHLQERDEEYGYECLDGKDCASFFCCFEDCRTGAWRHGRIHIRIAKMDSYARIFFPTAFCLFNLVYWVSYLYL
T1 sequence (P28472 whole entry): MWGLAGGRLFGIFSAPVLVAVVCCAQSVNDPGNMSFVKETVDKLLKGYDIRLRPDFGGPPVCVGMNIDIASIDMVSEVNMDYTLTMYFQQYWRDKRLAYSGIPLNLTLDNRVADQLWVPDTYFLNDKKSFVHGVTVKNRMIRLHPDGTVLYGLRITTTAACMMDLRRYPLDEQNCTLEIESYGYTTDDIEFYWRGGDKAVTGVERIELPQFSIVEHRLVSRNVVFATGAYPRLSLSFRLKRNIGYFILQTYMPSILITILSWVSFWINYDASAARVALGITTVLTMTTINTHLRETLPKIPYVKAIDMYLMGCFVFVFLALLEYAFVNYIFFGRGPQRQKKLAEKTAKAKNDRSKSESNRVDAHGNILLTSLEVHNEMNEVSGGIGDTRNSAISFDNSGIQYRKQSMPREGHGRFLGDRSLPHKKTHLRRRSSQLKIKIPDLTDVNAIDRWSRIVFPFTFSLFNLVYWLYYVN
T1 sequence (P47869 whole entry): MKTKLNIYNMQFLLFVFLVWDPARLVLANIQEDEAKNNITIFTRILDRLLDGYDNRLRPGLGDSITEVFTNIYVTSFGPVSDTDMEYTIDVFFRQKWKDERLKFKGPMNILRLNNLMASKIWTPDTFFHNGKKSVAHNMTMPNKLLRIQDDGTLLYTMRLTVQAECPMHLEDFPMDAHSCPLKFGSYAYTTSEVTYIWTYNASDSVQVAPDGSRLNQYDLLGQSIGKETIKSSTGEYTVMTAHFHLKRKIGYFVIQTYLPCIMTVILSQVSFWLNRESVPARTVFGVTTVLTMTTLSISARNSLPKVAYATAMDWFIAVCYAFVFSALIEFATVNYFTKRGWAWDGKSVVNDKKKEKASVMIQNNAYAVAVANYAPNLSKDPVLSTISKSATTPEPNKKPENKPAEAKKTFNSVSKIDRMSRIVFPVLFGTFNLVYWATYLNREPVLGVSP
In short: (§1)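 Displacement of [3H]Ro 15-1788 binding from harvested L(tk-) cells stably expressing human recombinant GABA-A receptors with β3 and γ2 subunits plus α1, α2, α3 or α5. […] Ki given as geometric mean ± SEM of three independent determinations.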

[2] = biological target: T2, Gamma-aminobutyric acid receptor subunit alpha-5 (Homo sapiens) (UniProt P31644); test: Binding selectivity for human gamma-aminobutyric-acid A receptor alpha-5 over GABA A alpha1,alpha2 and alpha-3 receptors
T2 sequence (whole entry): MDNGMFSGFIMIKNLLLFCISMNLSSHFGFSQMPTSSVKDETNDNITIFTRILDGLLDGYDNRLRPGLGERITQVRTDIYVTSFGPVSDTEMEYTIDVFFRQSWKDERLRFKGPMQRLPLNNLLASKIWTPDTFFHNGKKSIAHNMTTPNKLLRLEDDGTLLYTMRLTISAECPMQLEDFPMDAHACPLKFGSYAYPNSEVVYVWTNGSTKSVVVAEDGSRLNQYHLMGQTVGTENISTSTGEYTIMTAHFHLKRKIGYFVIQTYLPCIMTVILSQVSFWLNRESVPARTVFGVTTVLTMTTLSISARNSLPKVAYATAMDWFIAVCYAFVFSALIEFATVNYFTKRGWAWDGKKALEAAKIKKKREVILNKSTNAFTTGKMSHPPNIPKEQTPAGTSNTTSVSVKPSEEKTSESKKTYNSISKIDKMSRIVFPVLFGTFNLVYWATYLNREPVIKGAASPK

[3] = biological target: T3, GABA-A receptor; alpha-5/beta-3/gamma-2 (Homo sapiens, UniProt P18507+P28472+P31644); test: Binding affinity to human GABA A alpha-5-beta-3-gamma-2 receptor, using a [3H]-Ro- 15-1788 radioligand; type: protein-complex assay; in short: as §1
T3 sequence (P18507 whole entry): T1 sequence (P18507 whole entry)
T3 sequence (P28472 whole entry): T1 sequence (P28472 whole entry)
T3 sequence (P31644 whole entry): T2 sequence (whole entry)

[4] = biological target: T4, GABA-A receptor; alpha-3/beta-3/gamma-2 (Homo sapiens, UniProt P18507+P28472+P34903); test: Binding affinity to human gamma-amino butyric-acid A receptor alpha-3-beta-3-gamma-2, using a [3H]-Ro- 15-1788 radioligand; type: protein-complex assay; in short: as §1
T4 sequence (P18507 whole entry): T1 sequence (P18507 whole entry)
T4 sequence (P28472 whole entry): T1 sequence (P28472 whole entry)
T4 sequence (P34903 whole entry): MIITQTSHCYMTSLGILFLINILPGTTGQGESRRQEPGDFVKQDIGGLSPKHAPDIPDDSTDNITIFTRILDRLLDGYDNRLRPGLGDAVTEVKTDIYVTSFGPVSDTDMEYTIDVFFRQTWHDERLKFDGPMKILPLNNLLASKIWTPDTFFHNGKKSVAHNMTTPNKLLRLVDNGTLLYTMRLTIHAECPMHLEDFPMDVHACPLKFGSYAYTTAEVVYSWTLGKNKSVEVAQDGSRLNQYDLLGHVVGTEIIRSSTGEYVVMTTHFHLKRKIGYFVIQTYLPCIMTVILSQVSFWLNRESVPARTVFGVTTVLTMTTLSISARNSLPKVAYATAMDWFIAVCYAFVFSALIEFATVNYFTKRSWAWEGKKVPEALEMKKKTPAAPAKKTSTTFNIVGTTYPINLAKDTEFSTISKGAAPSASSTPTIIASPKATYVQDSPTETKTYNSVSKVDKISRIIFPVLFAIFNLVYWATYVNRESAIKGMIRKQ

[5] = biological target: T5, GABA-A receptor; alpha-1/beta-3/gamma-2 (Homo sapiens, UniProt P14867+P18507+P28472); test: Binding affinity to human gamma-aminobutyric-acid A receptor alpha-1-beta-3-gamma-2, determined using [3H]-Ro- 15-1788 radioligand; type: protein-complex assay; in short: as §1
T5 sequence (P14867 whole entry): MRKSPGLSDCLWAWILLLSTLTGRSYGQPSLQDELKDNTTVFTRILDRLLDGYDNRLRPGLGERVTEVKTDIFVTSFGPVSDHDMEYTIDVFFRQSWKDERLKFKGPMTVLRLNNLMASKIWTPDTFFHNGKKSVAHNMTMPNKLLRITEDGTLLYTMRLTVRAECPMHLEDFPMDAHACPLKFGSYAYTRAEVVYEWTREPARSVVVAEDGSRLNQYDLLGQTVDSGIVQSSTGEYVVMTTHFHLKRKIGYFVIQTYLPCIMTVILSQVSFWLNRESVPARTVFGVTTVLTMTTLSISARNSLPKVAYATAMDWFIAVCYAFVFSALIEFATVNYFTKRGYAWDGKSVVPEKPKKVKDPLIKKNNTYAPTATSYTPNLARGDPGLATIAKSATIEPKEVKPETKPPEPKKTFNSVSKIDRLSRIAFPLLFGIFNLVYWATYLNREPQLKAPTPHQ
T5 sequence (P18507 whole entry): T1 sequence (P18507 whole entry)
T5 sequence (P28472 whole entry): T1 sequence (P28472 whole entry)

[6] = biological target: GABA-A receptor; alpha-5/beta-3/gamma-2 (Homo sapiens) (UniProt P18507+P28472+P31644); test: Efficacy for GABA-A receptor alpha-5-beta-3-gamma-2 subunits expressed in Xenopus laevis oocytes by two-electrode voltage clamp recording; type: cell-based; conditions: Oocyte
In short: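 Two-electrode voltage clamp on Xenopus laevis oocytes injected with human α5β3γ2 cDNA, recorded 2-4 days after injection. Expression checked with 3 mM GABA; oocytes with currents <0.3 μA rejected. A GABA EC20 was determined per oocyte. Compound applied at a single concentration near 100× Ki. Efficacy (%) = (current with compound/control EC20 current × 100) − 100.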

Ki [1]	Selectivity [2]	Ki [3]	Ki [4]	Ki [5]	Efficacy [6]	Compound
182 nM	18	15 nM	69 nM	119 nM		CC(C)Oc1sc(-c2cc[nH]n2)c2c1C(=O)CC(C)(C)C2
> 300 nM		> 300 nM	> 300 nM	> 300 nM		CC1(C)CC(=O)c2csc(-c3cc[nH]n3)c2C1
44 nM	22	3.9 nM	87 nM	72 nM	-2	CC(C)Nc1sc(-c2cc[nH]n2)c2c1C(=O)CC(C)(C)C2
> 300 nM	> 2	132 nM	> 300 nM	> 300 nM		CNc1sc(-c2cc[nH]n2)c2c1C(=O)CC(C)(C)C2
	19				-20	CSc1sc(-c2ccncc2)c2c1C(=O)CC(C)(C)C2
> 300 nM	> 2	170 nM	> 300 nM	> 300 nM		CC1(C)CC(=O)c2c(SC(C)(C)C)sc(-c3cc[nH]n3)c2C1
> 300 nM	> 4	78 nM	> 300 nM	> 300 nM		CC1(C)CC(=O)c2c(NCCO)sc(-c3cc[nH]n3)c2C1
7.6 nM	8	2.4 nM	18 nM	10 nM		CC1(C)CC(=O)c2c(Sc3cccs3)sc(-c3cc[nH]n3)c2C1
	6					CC(C)Sc1sc(-c2cc[nH]n2)c2c1C(=O)CC(C)(C)C2
> 300 nM	> 5	67 nM	> 300 nM	> 300 nM		COc1sc(-c2cc[nH]n2)c2c1C(=O)CC(C)(C)C2
46 nM	13	4.7 nM	50 nM	60 nM		CC1(C)CC(=O)c2c(SCCCO)sc(-c3cc[nH]n3)c2C1
> 300 nM	> 4	85 nM	> 300 nM	> 300 nM		CSc1sc(-c2ccc[nH]2)c2c1C(=O)CC(C)(C)C2
	13				-3	CSc1sc(-c2cc[nH]n2)c2c1C(=O)CC(C)(C)C2
> 300 nM	> 8	37 nM	185 nM	> 300 nM		CSc1sc(-c2nc(C)no2)c2c1C(=O)CC(C)(C)C2
	28				-24	CSc1sc(-c2nccs2)c2c1C(=O)CC(C)(C)C2
162 nM	22	11 nM	240 nM	211 nM		CCc1sc(-c2cc[nH]n2)c2c1C(=O)CC(C)(C)C2
39 nM	28	1.4 nM	28 nM	24 nM	-5	CC1(C)CC(=O)c2c(Sc3nccs3)sc(-c3nccs3)c2C1
	28				-40	CSc1sc(-c2cccnc2)c2c1C(=O)CC(C)(C)C2
19 nM	34	1.4 nM	48 nM	4.3 nM	-7	CC1(C)CC(=O)c2c(Sc3nccs3)sc(-c3cc[nH]n3)c2C1
	26				-31	CSc1sc(-c2ccccn2)c2c1C(=O)CC(C)(C)C2
	10					CCSc1sc(-c2cc[nH]n2)c2c1C(=O)CC(C)(C)C2
> 300 nM		> 300 nM	> 300 nM	> 300 nM		CSc1sc(-c2ccccc2)c2c1C(=O)CC(C)(C)C2
49 nM	14	19 nM	102 nM	267 nM		CSc1sc(-c2ncn(C)n2)c2c1C(=O)CC(C)(C)C2
48 nM	17	4.7 nM	48 nM	79 nM	25	CC1(C)CC(=O)c2c(SCCCO)sc(-c3nccs3)c2C1
184 nM	10	18 nM	182 nM	57 nM		CCCCSc1sc(-c2cc[nH]n2)c2c1C(=O)CC(C)(C)C2
161 nM	12	15 nM	159 nM	175 nM		CSc1sc(-c2cncs2)c2c1C(=O)CC(C)(C)C2
	20				-39	CC1(C)CC(=O)c2c(SCCO)sc(-c3ccccn3)c2C1
	11					CC1(C)CC(=O)c2c(SCCO)sc(-c3cc[nH]n3)c2C1
28 nM	9	4.6 nM	41 nM	22 nM		CCCSc1sc(-c2cc[nH]n2)c2c1C(=O)CC(C)(C)C2
